Tests used:
Format in all cases: functional
[1] = tested on: Melanoma cell; test: Growth inhibition of human Melanoma cells after 48 hrs by coulter counter method
Outline: (§1)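 NCI 60-line panel cells. Compound is dissolved in DMSO and diluted in phosphate-buffered saline, with final DMSO below 1%. It is added in duplicate wells to cultures at 6 × 10⁴ cells/ml and held at 37 °C, 5% CO₂, humidified, for 48 h. Cells are diluted 10-fold in saline, counted by Coulter counter and dilution-corrected. Vehicle controls contain PBS plus DMSO.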

[2] = Growth inhibition of human CNS cancer cells after 48 hrs by coulter counter method; details: Cancer cell lines; outline: as §1
[3] = Growth inhibition of human leukemia cells after 48 hrs by coulter counter method; details: Leukemia cell; outline: as §1
[4] = Growth inhibition of human renal cancer cells after 48 hrs by coulter counter method; details: Cancer cell lines; outline: as §1
[5] = Growth inhibition of human breast cancer cells after 48 hrs by coulter counter method; details: Cancer cell lines; outline: as §1
[6] = Growth inhibition of human prostate cancer cells after 48 hrs by coulter counter method; details: Cancer cell lines; outline: as §1
[7] = Growth inhibition of human colon cancer cells after 48 hrs by coulter counter method; details: Cancer cell lines; outline: as §1
[8] = Growth inhibition of human ovarian cancer cells after 48 hrs by coulter counter method; details: Cancer cell lines; outline: as §1
[9] = tested on: NSCLC; test: Growth inhibition of human NSCLC cells after 48 hrs by coulter counter method; outline: as §1
[10] = read-out: LC50 (the source's name)

O=c1[nH]cc(F)c(=O)[nH]1 [FLUOROURACIL]
TGI [1]: > 100 µM
TGI [2]: > 100 µM
CC50 [2, 10]: > 100 µM
TGI [3]: > 100 µM
CC50 [3, 10]: > 100 µM
GI50 [4]: 45.6 µM
TGI [4]: > 100 µM
CC50 [4, 10]: > 100 µM
GI50 [5]: 76.4 µM
TGI [5]: > 100 µM
CC50 [5, 10]: > 100 µM
GI50 [6]: 22.7 µM
TGI [6]: > 100 µM
GI50 [7]: 8.4 µM
TGI [7]: > 100 µM
GI50 [8]: 61.4 µM
TGI [8]: > 100 µM
GI50 [9]: > 100 µM
TGI [9]: > 100 µM
CC50 [9, 10]: > 100 µM

— ChEMBL document CHEMBL1926577, “Novel 1,3,4-heterodiazole analogues: synthesis and in-vitro antitumor activity” (2012)
